Measured values: paper PMC3001191 (Cancer research, 2010)

Legend:
[1] = test system: MEK and ERK phosphorylation in KRAS mutant SW620 colorectal carcinoma cells; assay: Western blotting of MAPK signaling; type: cell-based, human; settings: 24 h
Procedure, shortened: (§1)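 Cells in DMEM with 10% FBS were exposed to a concentration series for 24 h and lysed. Lysates were blotted for phospho-MEK1/2, MEK1, phospho-ERK1/2, ERK2 and cyclin D1. Detection used Alexa Fluor 680 and 800CW secondary antibodies, with quantification on an infrared scanner.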

[2] = test system: ^G12VKRAS mutant human colorectal carcinoma SW620 xenografts; assay: Therapy study, xenograft growth; type: in vivo, mice; settings: 20 mg/kg daily p.o. for 23 d
Procedure, shortened: (§2)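 Female Crl:CD1-Foxn1nu mice (>6 weeks) were implanted s.c. with 10^7 A375M or 7 × 10^6 SW620 cells. Tumors grew to 50–150 mm3, and groups of 8 were assigned by stratified tumor volume. Mice received 20 mg/kg/d by gavage (10 ml/kg, DMSO:water 1:19) or vehicle, for 24 d (A375M) or 23 d (SW620). Calipers measured tumors every 3-4 d, and mean volume ± SEM was plotted.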

SKMEL23 cells = assay: SRB growth inhibition assay, cell line panel; type: cell-based, human
Procedure, shortened: (§3)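 Growth inhibition was measured by sulforhodamine B across a panel of melanoma, colon and breast cancer cell lines after 5 d continuous exposure. Seeding density was optimized per line to keep growth logarithmic. Curves used 10-point dilution series in quadruplicate and were fitted to give IC50/GI50. Lines were grouped by BRAF/RAS mutation status for comparison.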

[3] = test system: cell lines in which BRAF is wildtype; assay: SRB growth inhibition assay, cell line panel; type: cell-based, human; settings: 5 d exposure
Procedure, shortened: as §3

^T529N,V600EBRAF = ^T529N,V600EBRAF (Homo sapiens, UniProt P15056, T529N/V600E); assay: DELFIA kinase assay, gatekeeper mutant; type: biochemical; settings: at up to 10 μM
Procedure, shortened: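 Full-length recombinant BRAF construct carrying the gatekeeper and activating substitutions was tested in a 96-well DELFIA assay. The assay measured direct phosphorylation of bacterially produced GST-MEK at 100 µM ATP. Reactions ran in duplicate for 45 min at 20°C, within the linear range, across an 11-concentration response curve. Each value was the mean of 3 independent assays.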

BRAF = BRAF (Homo sapiens, UniProt P15056); assay: Z'-LYTE SelectScreen kinase profiling; type: biochemical
CRAF = CRAF (Homo sapiens, UniProt P04049, Y340D/Y341D); assay: Z'-LYTE SelectScreen kinase profiling; type: biochemical
[4] = test system: ^V600EBRAF-expressing Ba/F3 cells; assay: DNA synthesis; type: cell-based; settings: Mus musculus, BaF3, 24 h, read-out: growth (DNA synthesis) inhibition
Procedure, shortened: (§4)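 Ba/F3 lines stably expressing the mutant BRAF were cultured in RPMI1640 with 10% FBS at 37 °C in 10% CO2. Cells (1-5 × 10^4 per well) were exposed to compound for 24 h, with 0.08 µCi [3H]-thymidine added per well for the last 4 h. Cells were then captured on glass-fibre filters and washed twice with PBS and twice with methanol. Incorporated label was counted by scintillation.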

Tolerability in mice = type: in vivo
LCK = LCK (Homo sapiens, UniProt P06239); assay: Z'-LYTE SelectScreen kinase profiling; type: biochemical
[5] = test system: ERK1/2 phosphorylation in WM266.4 cells; assay: Phospho-ERK cell-based ELISA; set-up: species or system human; settings: cellular potency greater
RET = RET (Homo sapiens, UniProt P07949); assay: Z'-LYTE SelectScreen kinase profiling; type: biochemical
SRC = SRC (Homo sapiens, UniProt P12931); assay: Z'-LYTE SelectScreen kinase profiling; type: biochemical
PDGFRα = PDGFRα (Homo sapiens, UniProt P16234); assay: Z'-LYTE SelectScreen kinase profiling; type: biochemical
PDGFRβ = PDGFRβ (Homo sapiens, UniProt P09619); assay: Z'-LYTE SelectScreen kinase profiling; type: biochemical
panel of 80 kinases = assay: Selectivity profile against 80 kinase panel; type: biochemical, human; settings: 1 μM 1t
Procedure, shortened: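 Each of 80 kinases was screened at a single 1 µM concentration using the commercial SelectScreen panel under the provider's protocols. Results were expressed as percent inhibition of kinase activity, and kinases inhibited by >70% were singled out.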

FGFR1 = FGFR1 (Homo sapiens, UniProt P11362); assay: Z'-LYTE SelectScreen kinase profiling; type: biochemical
SW620 cells = assay: MTS cell proliferation assay; type: cell-based, human; settings: 72 h
Procedure, shortened: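 SW620 cells in DMEM with 10% FBS received a range of compound concentrations for 72 h. Proliferation was quantified with MTS reagent. Seeding density was optimized so growth stayed logarithmic throughout treatment. Wells were run in quadruplicate, and comparisons used a t-test.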

[6] = test system: MEK phosphorylation in SW620 xenografts; assay: Pharmacodynamics, MEK phosphorylation in tumor xenografts; type: in vivo, mice; settings: single p.o. dose 20 mg/kg, 4 h, KRAS mutant SW620 tumors
Procedure, shortened: (§5)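 Female Crl:CD1-Foxn1nu mice (>6 weeks) were inoculated s.c. with 10^7 A375M or 7 × 10^6 SW620 cells. Tumors were grown to 50–150 mm3. Groups of 3-4 mice received one 20 mg/kg oral gavage dose or vehicle and were culled 4 h later. Tumors were snap-frozen, lysed in NP40 buffer and homogenised. Equal protein was probed by quantitative fluorescent Western blot for phospho-MEK1/2 and total MEK1.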

[7] = test system: ^V600EBRAF A375M melanoma xenografts; assay: Therapy study, xenograft growth; type: in vivo, mice; settings: 20 mg/kg q.d. p.o. for 24 d, on completion of the experiment, p<0.05
Procedure, shortened: as §2

KIT = KIT (Homo sapiens, UniProt P10721); assay: Z'-LYTE SelectScreen kinase profiling; type: biochemical
VEGFR2 = VEGFR2 (Homo sapiens, UniProt P35968); assay: Z'-LYTE SelectScreen kinase profiling; type: biochemical
Pharmacokinetics in mice = type: in vivo; settings: for concentration at 18 h: po, 10 mg/kg
Procedure, shortened: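 Female BALB/cAnNCrl mice over 6 weeks old were dosed i.v. at 2 mg/kg (10 ml/kg, DMSO:Tween 20:water 10:1:89). Others received 10 mg/kg by oral gavage (10 ml/kg, DMSO:water 1:19). At 5 min (i.v. only), 15 and 30 min, and 1, 3, 6 and 18 h, 3 mice per point gave heparinized blood for plasma under isoflurane. Femoral muscle was also collected. Plasma levels were compared with the mean 5-d SRB GI50 of BRAF-mutant lines.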

p38α = p38α (Homo sapiens, UniProt Q16539); assay: Z'-LYTE SelectScreen kinase profiling; type: biochemical
p38γ = p38γ (Homo sapiens, UniProt P53778); assay: Z'-LYTE SelectScreen kinase profiling; type: biochemical
[8] = test system: ^V600EBRAF mutant HT29 cells; assay: SRB growth inhibition assay, cell line panel; type: cell-based, human
Procedure, shortened: as §3

COT = COT (Homo sapiens, UniProt P41279); assay: Z'-LYTE SelectScreen kinase profiling; type: biochemical
[9] = test system: WM266.4 (^V600DBRAF) cells; assay: DNA synthesis; type: cell-based, human; settings: WM266.4 cells, 0.1 μM 1t for 24 h
Procedure, shortened: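 Cells were grown in DMEM with 10% FBS at 37 °C in 10% CO2. They were seeded at 10^5 per well in 6-well plates and treated with 0.1 µM compound for 24 h. DNA synthesis was measured with 0.8 µCi tritiated label per well. Cells were harvested by trypsinization and an aliquot was filter-captured and scintillation-counted as for suspension cells.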

[10] = test system: cancer cell lines harboring ^V600D/EBRAF mutations; assay: SRB growth inhibition assay, cell line panel; type: cell-based, human; settings: 5 d exposure, ^V600D/EBRAF mutant lines
Procedure, shortened: as §3

[11] = test system: ^T529N,V600EBRAF-expressing Ba/F3 cells; assay: DNA synthesis; type: cell-based; settings: Mus musculus, BaF3, 24 h, read-out: growth (DNA synthesis) inhibition
Procedure, shortened: as §4

^V600EBRAF = ^V600EBRAF (Homo sapiens, UniProt P15056, V600E); assay: Z'-LYTE SelectScreen kinase profiling; type: biochemical
[12] = test system: MEK phosphorylation in A375M xenografts; assay: Pharmacodynamics, MEK phosphorylation in tumor xenografts; type: in vivo, mice; settings: single oral dose of 20 mg/kg, 4 h, A375M tumors
Procedure, shortened: as §5

MET = MET (Homo sapiens, UniProt P08581); assay: Z'-LYTE SelectScreen kinase profiling; type: biochemical
[13] = test system: MEK and ERK phosphorylation in ^V600DBRAF WM266.4 cells; assay: Western blotting of MAPK signaling; type: cell-based, human; settings: 24 h
Procedure, shortened: as §1

[14] = test system: MEK and ERK phosphorylation in BRAF wild-type D35 melanoma cells; assay: Western blotting of MAPK signaling; type: cell-based; settings: 24 h, concentrations up to 10 μM
Procedure, shortened: as §1

VEGFR1 = VEGFR1 (Homo sapiens, UniProt P17948); assay: Z'-LYTE SelectScreen kinase profiling; type: biochemical
^V600EBRAF in cells = settings: cited from earlier work
[15] = test system: ^V600EBRAF purified kinase; settings: cited from earlier work
[16] = continuous daily dosing 20 mg/kg in therapy experiments
[17] = female, BALB/cAnNCrl, mouse, plasma, iv, 2 mg/kg

Chain of VEGFR2 (P35968 20-1356): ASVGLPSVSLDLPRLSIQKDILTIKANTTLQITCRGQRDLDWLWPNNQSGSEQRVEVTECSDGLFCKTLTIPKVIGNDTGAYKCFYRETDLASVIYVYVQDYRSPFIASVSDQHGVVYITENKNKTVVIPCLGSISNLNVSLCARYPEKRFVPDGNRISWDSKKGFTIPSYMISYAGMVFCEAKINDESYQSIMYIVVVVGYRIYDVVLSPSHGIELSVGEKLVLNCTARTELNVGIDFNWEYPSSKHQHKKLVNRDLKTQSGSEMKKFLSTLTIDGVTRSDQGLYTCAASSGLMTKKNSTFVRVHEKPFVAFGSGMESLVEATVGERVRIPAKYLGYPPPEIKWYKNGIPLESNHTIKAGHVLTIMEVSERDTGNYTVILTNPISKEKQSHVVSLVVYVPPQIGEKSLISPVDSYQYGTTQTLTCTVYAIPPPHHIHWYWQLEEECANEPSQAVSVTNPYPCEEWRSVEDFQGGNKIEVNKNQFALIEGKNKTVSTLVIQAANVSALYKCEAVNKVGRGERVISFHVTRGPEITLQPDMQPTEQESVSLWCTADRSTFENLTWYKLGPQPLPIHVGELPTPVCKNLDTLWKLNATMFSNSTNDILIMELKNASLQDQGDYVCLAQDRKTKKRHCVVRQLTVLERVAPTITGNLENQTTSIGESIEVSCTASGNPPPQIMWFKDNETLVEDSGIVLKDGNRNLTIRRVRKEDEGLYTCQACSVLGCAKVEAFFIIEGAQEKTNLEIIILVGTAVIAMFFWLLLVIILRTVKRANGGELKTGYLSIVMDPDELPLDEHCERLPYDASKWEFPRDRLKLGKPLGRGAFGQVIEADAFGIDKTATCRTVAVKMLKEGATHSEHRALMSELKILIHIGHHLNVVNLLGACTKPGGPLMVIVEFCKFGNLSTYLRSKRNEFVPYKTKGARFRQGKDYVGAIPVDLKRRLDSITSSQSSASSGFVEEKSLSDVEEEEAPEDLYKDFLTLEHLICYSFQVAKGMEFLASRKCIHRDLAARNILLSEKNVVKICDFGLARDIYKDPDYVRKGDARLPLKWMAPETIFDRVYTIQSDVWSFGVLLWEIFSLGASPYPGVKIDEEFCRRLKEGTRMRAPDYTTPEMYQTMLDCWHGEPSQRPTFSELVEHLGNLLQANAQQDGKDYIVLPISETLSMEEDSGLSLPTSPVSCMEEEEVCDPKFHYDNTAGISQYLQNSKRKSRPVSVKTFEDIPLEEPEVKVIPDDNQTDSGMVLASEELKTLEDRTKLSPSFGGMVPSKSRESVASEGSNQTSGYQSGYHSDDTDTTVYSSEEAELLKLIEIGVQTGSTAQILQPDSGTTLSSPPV
Chain of BRAF (P15056 whole entry): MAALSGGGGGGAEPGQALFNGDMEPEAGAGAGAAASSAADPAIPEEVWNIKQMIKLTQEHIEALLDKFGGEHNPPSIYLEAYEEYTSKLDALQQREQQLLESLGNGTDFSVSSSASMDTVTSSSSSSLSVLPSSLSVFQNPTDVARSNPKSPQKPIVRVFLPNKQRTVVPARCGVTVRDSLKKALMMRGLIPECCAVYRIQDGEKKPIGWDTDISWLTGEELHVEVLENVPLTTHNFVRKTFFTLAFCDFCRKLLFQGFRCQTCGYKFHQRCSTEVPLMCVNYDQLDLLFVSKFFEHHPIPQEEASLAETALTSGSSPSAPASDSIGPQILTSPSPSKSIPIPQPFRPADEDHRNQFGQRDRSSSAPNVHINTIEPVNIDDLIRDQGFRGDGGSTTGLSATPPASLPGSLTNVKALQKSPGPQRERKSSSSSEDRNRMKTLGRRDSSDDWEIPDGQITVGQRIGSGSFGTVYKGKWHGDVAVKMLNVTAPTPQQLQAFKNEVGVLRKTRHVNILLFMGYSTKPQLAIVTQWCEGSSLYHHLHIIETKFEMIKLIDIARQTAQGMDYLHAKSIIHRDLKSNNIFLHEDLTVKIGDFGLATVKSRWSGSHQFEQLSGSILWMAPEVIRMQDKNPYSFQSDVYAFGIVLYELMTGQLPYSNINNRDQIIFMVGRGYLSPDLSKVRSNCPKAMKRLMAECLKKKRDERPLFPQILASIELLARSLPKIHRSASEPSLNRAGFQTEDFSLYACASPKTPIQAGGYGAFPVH
Chain of CRAF (P04049 306-648 Y340D/Y341D limits assumed): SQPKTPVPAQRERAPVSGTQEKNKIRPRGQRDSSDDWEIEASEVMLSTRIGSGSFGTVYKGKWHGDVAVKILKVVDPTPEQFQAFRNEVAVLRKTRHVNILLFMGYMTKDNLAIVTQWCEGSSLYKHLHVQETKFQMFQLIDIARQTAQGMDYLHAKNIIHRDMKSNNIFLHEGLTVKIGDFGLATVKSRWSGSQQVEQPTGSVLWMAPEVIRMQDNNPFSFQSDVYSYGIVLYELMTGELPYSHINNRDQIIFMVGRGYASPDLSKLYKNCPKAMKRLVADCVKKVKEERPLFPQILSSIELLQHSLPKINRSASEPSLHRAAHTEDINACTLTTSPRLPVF
Chain of VEGFR1 (P17948 27-1338): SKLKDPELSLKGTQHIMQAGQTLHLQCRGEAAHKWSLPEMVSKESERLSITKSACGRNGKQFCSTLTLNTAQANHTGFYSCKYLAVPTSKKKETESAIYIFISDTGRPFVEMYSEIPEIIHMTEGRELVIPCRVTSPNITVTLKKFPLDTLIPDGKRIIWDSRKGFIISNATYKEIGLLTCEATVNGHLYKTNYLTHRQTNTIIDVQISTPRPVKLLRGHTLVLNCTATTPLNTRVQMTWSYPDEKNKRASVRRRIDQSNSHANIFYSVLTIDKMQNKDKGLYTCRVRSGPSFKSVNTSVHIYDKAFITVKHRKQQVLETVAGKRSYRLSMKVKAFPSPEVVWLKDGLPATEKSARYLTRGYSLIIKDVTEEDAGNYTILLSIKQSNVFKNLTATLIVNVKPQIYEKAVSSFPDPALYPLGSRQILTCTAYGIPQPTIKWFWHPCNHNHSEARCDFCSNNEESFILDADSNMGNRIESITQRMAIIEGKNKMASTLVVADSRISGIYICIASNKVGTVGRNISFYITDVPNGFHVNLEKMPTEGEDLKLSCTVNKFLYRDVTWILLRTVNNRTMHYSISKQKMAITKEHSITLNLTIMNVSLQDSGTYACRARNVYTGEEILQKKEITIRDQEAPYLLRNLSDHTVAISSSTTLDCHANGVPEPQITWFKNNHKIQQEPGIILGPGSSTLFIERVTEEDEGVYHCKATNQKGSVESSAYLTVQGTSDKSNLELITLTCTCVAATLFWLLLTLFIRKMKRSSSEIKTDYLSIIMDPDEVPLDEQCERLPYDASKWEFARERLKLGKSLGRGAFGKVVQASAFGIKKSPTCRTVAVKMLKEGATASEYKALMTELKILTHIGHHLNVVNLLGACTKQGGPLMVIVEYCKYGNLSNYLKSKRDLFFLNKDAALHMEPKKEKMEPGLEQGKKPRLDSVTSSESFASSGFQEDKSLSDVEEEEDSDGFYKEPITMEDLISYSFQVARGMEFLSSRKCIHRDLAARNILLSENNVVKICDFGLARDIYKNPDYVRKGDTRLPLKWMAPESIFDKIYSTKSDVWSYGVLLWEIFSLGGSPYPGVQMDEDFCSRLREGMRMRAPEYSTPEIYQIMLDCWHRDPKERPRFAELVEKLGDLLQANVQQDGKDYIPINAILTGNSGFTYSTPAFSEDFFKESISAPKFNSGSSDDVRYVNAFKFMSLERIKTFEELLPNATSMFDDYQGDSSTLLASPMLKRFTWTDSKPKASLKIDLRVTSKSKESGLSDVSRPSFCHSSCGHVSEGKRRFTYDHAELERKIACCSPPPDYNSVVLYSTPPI
Chain of ^T529N,V600EBRAF (P15056 whole entry T529N/V600E): as the sequence (P15056 whole entry) above, with T529N, V600E counted along it
Chain of FGFR1 (P11362 22-822): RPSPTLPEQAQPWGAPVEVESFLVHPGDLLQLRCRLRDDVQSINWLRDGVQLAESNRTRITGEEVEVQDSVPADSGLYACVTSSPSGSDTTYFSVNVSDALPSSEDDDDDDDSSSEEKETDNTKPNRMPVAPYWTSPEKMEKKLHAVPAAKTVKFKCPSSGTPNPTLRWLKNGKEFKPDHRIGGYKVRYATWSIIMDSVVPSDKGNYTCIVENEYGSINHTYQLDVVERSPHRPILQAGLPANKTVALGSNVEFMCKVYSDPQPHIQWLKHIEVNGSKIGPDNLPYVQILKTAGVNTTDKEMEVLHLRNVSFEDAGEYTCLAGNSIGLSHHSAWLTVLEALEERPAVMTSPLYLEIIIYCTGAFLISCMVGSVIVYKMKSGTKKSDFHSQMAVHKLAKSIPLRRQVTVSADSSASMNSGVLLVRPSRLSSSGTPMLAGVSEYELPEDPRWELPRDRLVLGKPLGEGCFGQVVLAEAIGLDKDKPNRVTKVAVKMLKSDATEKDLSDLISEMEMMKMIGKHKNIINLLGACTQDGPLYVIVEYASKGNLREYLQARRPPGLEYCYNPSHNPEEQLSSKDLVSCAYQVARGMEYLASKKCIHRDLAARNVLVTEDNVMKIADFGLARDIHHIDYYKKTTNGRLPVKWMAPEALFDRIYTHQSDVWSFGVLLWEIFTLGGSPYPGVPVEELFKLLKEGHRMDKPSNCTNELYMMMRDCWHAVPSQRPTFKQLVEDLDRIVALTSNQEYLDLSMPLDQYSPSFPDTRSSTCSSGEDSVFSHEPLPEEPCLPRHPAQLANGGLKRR
Chain of COT (P41279 whole entry): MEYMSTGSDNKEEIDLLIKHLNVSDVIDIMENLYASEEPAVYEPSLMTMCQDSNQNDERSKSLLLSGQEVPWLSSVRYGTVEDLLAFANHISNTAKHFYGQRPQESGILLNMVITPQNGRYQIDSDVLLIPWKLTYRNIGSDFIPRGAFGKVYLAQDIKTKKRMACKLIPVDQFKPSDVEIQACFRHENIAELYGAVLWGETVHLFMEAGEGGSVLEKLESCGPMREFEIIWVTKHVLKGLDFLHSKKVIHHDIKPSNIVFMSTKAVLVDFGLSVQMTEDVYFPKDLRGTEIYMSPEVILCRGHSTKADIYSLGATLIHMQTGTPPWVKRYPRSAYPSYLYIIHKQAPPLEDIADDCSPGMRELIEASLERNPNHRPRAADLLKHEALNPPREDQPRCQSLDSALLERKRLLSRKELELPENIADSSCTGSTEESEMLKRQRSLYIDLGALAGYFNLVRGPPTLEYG

SMILES: CSc1cc(Oc2ccnc3[nH]c(=O)cnc23)ccc1NC(=O)Nc1cc(C(C)(C)C)nn1-c1ccc(C)cc1 [Compound 1t, 1-(3-tert-butyl-1-p-tolyl-1H-pyrazol-5-yl)-3-(2-(methylthio)-4-(3-oxo-3,4-dihydropyrido[2,3-b]pyrazin-8-yloxy)phenyl)urea]
- effect on MEK and ERK phosphorylation [1]: profound increase
- tumor growth inhibition [2]: No inhibition of tumor growth
- sensitivity relative to the other BRAF/RAS wildtype cells (SKMEL23 cells): considerably more sensitive
- growth inhibition [3]: relatively ineffective
- inhibition of ^T529N,V600EBRAF kinase activity (^T529N,V600EBRAF): not inhibited
- IC50 (BRAF): 81 nM
- fold less active against wildtype BRAF than against ^V600EBRAF (BRAF; SelectScreen Panel): more than 6 fold
- IC50 (CRAF): 12 nM
- inhibition at 1 µM [4]: 96%
- adverse effects / body weight (Tolerability in mice; 10 and 20 mg/kg/d p.o. for 4 d, body weight monitored a further 27 d): No adverse effects were observed
- body weight loss (Tolerability in mice; [16]): less than 10%
- deaths (Tolerability in mice; [16]): does not cause any deaths
- IC50 (LCK): 6 nM
- cellular potency relative to inhibition of recombinant ^V600EBRAF in vitro [5]: approximately 4 fold
- IC50 (RET): 4860 nM
- IC50 (SRC): 23 nM
- IC50 (PDGFRα): 439 nM
- IC50 (PDGFRβ): 2430 nM
- inhibition of kinases in an 80 kinase panel (panel of 80 kinases): failed to inhibit most of the kinases
- IC50 (FGFR1): 2580 nM
- effect on proliferation (SW620 cells): small increase in proliferation
- increase in MEK phosphorylation [6]: 2 fold
- tumor growth inhibition [7]: 50%
- IC50 (KIT): > 10000 nM
- IC50 (VEGFR2): 1000 nM
- fold less active against VEGFR2/KDR than against ^V600EBRAF (VEGFR2; SelectScreen Panel): more than 50 fold
- concentration at 18 h (Pharmacokinetics in mice; female, BALB/cAnNCrl, mouse, femoral muscle): > 3 µM
- clearance (Pharmacokinetics in mice; [17]): 0.00667 mL/min
- half-life (Pharmacokinetics in mice; [17]): 6.8 h
- concentration at 18 h (Pharmacokinetics in mice; female, BALB/cAnNCrl, mouse, plasma): > 19 µM
- plasma concentration relative to average GI50 for BRAF mutant cancer cell lines (Pharmacokinetics in mice; mice): over 100 fold
- IC50 (p38α): 285 nM
- IC50 (p38γ): 1020 nM
- sensitivity relative to the majority of the other BRAF mutant cell lines [8]: less sensitive
- IC50 (COT): > 10000 nM
- inhibition of DNA synthesis [9]: profound inhibition
- growth inhibition [10]: inhibits the growth
- inhibition at 1 µM [11]: 21%
- IC50 (^V600EBRAF): 13 nM
- inhibition of MEK phosphorylation [12]: observed
- IC50 (MET): > 10000 nM
- concentration inhibiting MEK and ERK phosphorylation [13]: 10 to 100 nM
- MEK and ERK phosphorylation / cyclin D1 response [14]: no such responses are observed
- IC50 (VEGFR1): 5160 nM

SMILES: CNC(=O)c1cc(Oc2ccc(NC(=O)Nc3ccc(Cl)c(C(F)(F)F)c3)cc2)ccn1 [sorafenib]
- activity against ^V600EBRAF in cells (^V600EBRAF in cells): 2 to 5 µM
- fold less active in cells than against the purified kinase (^V600EBRAF in cells): approximately 100 fold
- activity against the purified kinase in vitro [15]: 40 nM
